Screens: PubChem BioAssay, several laboratories
Shown are actives, neighbours in structure and some others; about 5.6% of the full set was active somewhere.
CHOP UPR activ: apoptotic UPR (CHOP) activation. activation, % at 10 µM. AID 449763. actives 0.34% (n = 330,000). CHO-CHOP luciferase reporter, luminescence; percent of tunicamycin response over DMSO baseline;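 active means at 10 µM dose, activation of 40% or more, normalized to positive control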;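 further: 100% = tunicamycin at 10 µg/mL and 0% = DMSO alone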
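assay system = CHO CHOP reporter cells | amount = 500 CHO-CHOP cells per well | buffer or medium = F12 with 10% FBS | incubation = 16-18 h cell attachment, then 6 h compound exposure, 37 °C | detection = luminescence read with Steady-Glo | read-out = percent activation relative to tunicamycin control | controls = tunicamycin high control, DMSO low control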
NR3A LBD binder: modulates the human NR3A ligand-binding domain; Tm shift relative to glycine control, % at 25 µM; actives 2.5% (n = 340,000); NR3A LBD differential scanning fluorimetry, Tm shift; 0% = protein alone, 100% = glycine-bound protein;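 active means melting temperature shift of at least 10% of the positive control shift, at one fixed dose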
MPTP block: permeability transition pore inhibition. AID 602449. inhibition, % at 10 µM. actives 1.4% (n = 360,000). isolated mouse mitochondria, Ca2+ swelling absorbance, 30 min;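 active means inhibition of 50% or more, scaled per plate between neutral and stimulator controls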;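 further: 0% = DMSO wells given calcium and 100% = 1 mM EGTA wells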
CHOP inh: inhibitors of CHOP induction in ER stress response; inhibition, % at 10 µM; CHO-K1 CHOP-promoter luciferase, tunicamycin-induced, 15-18 h; actives 3.8% (n = 220,000); AID 2732;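 active means compounds that reduced the stress-induced luciferase reporter signal by more than about 70% of percent inhibition, limit read from the data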;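 further: 0% = tunicamycin plus vehicle and 100% = wells without tunicamycin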
aDG glyco act: alpha-DG glycosylation activation; Pro5-aDG cells, alpha-DG glycosylation AlphaScreen (IIH6); 0% Pro5, 100% B10-LARGE cell signal; activation, % at 10 µM; actives 0.22% (n = 360,000); AID 624168;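 active means activation of at least 8% versus controls, or a plate z-score of at least 8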;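 further: Pro5 are CHO cells carrying HIG-tagged alpha-DG that lacks glycosylation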
UPR XBP1 act: activators of adaptive arm of unfolded protein response (XBP1); AID 463104; CHO-XBP1 luciferase reporter, IRE1-XBP1 UPR activation, luminescence; percent of tunicamycin response, DMSO as zero; activation, % at 20 µM; actives 0.33% (n = 330,000);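 active means versus positive control, 20 µM dose yields 30% or more activation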;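 further: 100% = tunicamycin at 10 µg/mL and 0% = DMSO only wells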
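Material: CHO-XBP1 cells stably carrying IRE1-XBP1-driven luciferase reporter | Medium: F12 with 10% serum | Compound dosing: 20 µM single concentration, DMSO 1% | Incubation: Overnight seeding at 37 °C, 6 h compound treatment at 37 °C | Detection: Steady-Glo luminescence read | Read-out basis: % activation of reporter signal versus tunicamycin and DMSO controls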
MPTP counter: Rhodamine 123 counter-screen of mitochondrial pore hits; shares compounds with MPTP block; isolated mitochondria, membrane potential, Rhodamine 123 fluorescence; inhibition, % at 10 µM; actives 78% (n = 5,000); AID 624504; in the data active means inhibition above about 22%;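 further: 0% = DMSO vehicle and 100% = positive control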
MPTP abs DR: dose response confirmation of mitochondrial permeability transition pore inhibitors; isolated mitochondria swelling, absorbance; IC50, µM; actives 58% (n = 780); shares compounds with MPTP block; in the data active means IC50 below about 20 µM
MPTP counter DR: MPTP inhibitor counter-screen activity, dose response; shares compounds with MPTP block; isolated mitochondria counterscreen, fluorescence read-out; IC50, µM; actives 49% (n = 780); AID 651564; in the data active means IC50 below about 80 µM
Numbers without * were called inactive; i = inactive; · = no result shown; ! = a repeat was not active.

SMILES	CHOP UPR activ	NR3A LBD binder	MPTP block	CHOP inh	aDG glyco act	UPR XBP1 act	MPTP counter	others
COc1ccccc1Oc1ccc(NC(=O)c2ccccc2C)cc1	-1	0	2	52	1	3	·
Cc1ccc(C(C)C)cc1NC(=O)Nc1ccc([N+](=O)[O-])cc1	6	25*	84*	106*	0	3	79*
S=C(NCCSCc1c(Cl)cccc1Cl)Nc1ccccc1	2	10	79*	32	0	-2	86*
Cc1c(CC(=O)N2CCC(O)CC2)c(=O)oc2cc3c(cc12)CCC1(CCCCC1)O3	·	·	0	·	0	·	·
CCCc1cc(NCCCO)n2c(nc3ccccc32)c1C#N	-2	-1	2	-6	0	5	·
O=C1CNC(=S)N1Cc1ccccc1	-1	-21	0	-15	0	-2	·
N#Cc1c(N)nc(Sc2ccc(Cl)cc2)c(C#N)c1-c1ccccc1Cl	1	-9	76*	28	1	-5	56*
C[C@@H]1CCCCO[C@@H](CN(C)C(=O)c2ccncc2)[C@@H](C)CN([C@H](C)CO)C(=O)c2cc(N(C)C)ccc2O1	·	·	-1	·	0	·	·
COc1ccccc1NS(=O)(=O)c1cc(NC(=O)c2ccc3ccccc3n2)ccc1Cl	-2	-6	-1	23	0	-4	·
O=C(CCCc1c[nH]c2ccccc12)Nc1ncccc1O	1	1	15	·	0	-3	·
COc1ccc(CNC(=O)c2oc3ccc(S(=O)(=O)N4CCOCC4)cc3c2C)cc1	0	1	0	·	0	-2	·
Cc1ccc([N+](=O)[O-])cc1NC(=O)C1CCCC1	2	-1	0	·	0	-2	·
COc1ccc(C2=C/C(=C\c3cccc(OC(C)=O)c3)C(=O)O2)cc1	3	-15	57*	21	0	2	60*
Cc1ccc(S(=O)(=O)N(C)C)cc1NC(=S)NC12CC3CC(CC(C3)C1)C2	·	-8	65*	36	0	·	84*
CCOC(=O)C1(CCc2ccccc2)CCN(C(=O)CCn2cncn2)CC1	4	0	1	-31	0	2	·
CC(C)(C)c1ccc(OCC(=O)Nc2ccncc2)cc1	0	1	105*	·	0	-1	74*
CN(C)CCN(C(=O)/C=C/c1cccs1)c1nc2ccc(F)cc2s1	5	-5	72*	45	1	-1	-8	MPTP abs DR=13*;MPTP counter DR=>80
Fc1ccc(-c2nc(-c3cccs3)[nH]c2-c2ccc(F)cc2)cc1	1	19*	77*	74*	1	-1	74*
CCOC(=O)c1c(NC(=O)CSc2nc3ccccc3o2)sc(C(C)=O)c1C	2	4	101*	44	0	-1	75*
Cc1ccc(SCCNC(=S)Nc2ccc(C)c(C)c2)cc1	-2	7	72*	75*	0	-3	91*
CC(C)NC(=O)CC(c1ccccc1)c1cc(Br)ccc1O (stereo unspecified)	-1	-3	-2	23	0	0	·
CSc1ncc(Cl)c(C(=O)C(C#N)c2nc3c(C)cc(C)cc3c(=O)[nH]2)n1 (stereo unspecified)	-2	-4	91*	52	0	-3	73*
O/N=C/c1ccccc1Oc1ccccc1	-2	-7	1	18	0	-1	·
